Structures are written as SMILES.

One assay is described as follows: Antiproliferative activity against human LoVo cells measured after 48 hrs by MTT assay. In kind it is functional, cell-based.
Details: not given
(In general: Tetrazolium dyes change colour on reduction, which living cells bring about.)
Take `COc1cc(C2=CCCCc3c2ccc2c3CCN2C)cc(OC)c1OC`: the IC50 amounted to 79 nM.
`CCCn1ccc2c3c(ccc21)C(c1cc(OC)c(OC)c(OC)c1)=CCCC3`: half-maximal inhibition (IC50) was put at 690 nM.
For `COc1cc(C2=CCCCc3c2ccc2c3c(CO)cn2C)cc(OC)c1OC`, half-maximal inhibition (IC50) was put at 32 nM.
With `COc1cc(C2=CCCCc3c2ccc2c3ccn2C)cc(OC)c1OC`, the IC50 is 47 nM.
The compound `COc1ccc(/C=C\c2cc(OC)c(OC)c(OC)c2)cc1O` [COMBRETASTATIN A4] came in with an IC50 of 17 nM.
Compound `COc1cc(C2=CCCCc3c2ccc2c3CCN2)cc(OC)c1OC` displayed an IC50 of 1120 nM.
The same measure, in the same setting: then `COC(=O)C(=O)c1cn(C)c2ccc3c(c12)CCCC=C3c1cc(OC)c(OC)c(OC)c1`, with over 10000 nM.

A further assay can be described thus: Antiproliferative activity against human A549 cells measured after 48 hrs by MTT assay. In kind it is functional, cell-based. Particulars: A549, 48 h.
As to `COc1cc(C2=CCCCc3c2ccc2c3CCN2C)cc(OC)c1OC`, inhibition was half-maximal at 56 nM (IC50).
`CCCn1ccc2c3c(ccc21)C(c1cc(OC)c(OC)c(OC)c1)=CCCC3`: 520 nM corresponded to half-maximal inhibition (IC50).
`COc1cc(C2=CCCCc3c2ccc2c3c(CO)cn2C)cc(OC)c1OC` displayed an IC50 of 43 nM.
Regarding `COc1cc(C2=CCCCc3c2ccc2c3ccn2C)cc(OC)c1OC`, half-maximal inhibition (IC50) required 49 nM.
Same read-out and setting: then `COc1ccc(/C=C\c2cc(OC)c(OC)c(OC)c2)cc1O` [COMBRETASTATIN A4], with 10 nM.
For the compound `COc1cc(C2=CCCCc3c2ccc2c3CCN2)cc(OC)c1OC`, it took 312 nM to reach half-maximal inhibition (IC50).
`COC(=O)C(=O)c1cn(C)c2ccc3c(c12)CCCC=C3c1cc(OC)c(OC)c(OC)c1` displayed a half-maximal inhibitory concentration (IC50) of over 10000 nM.

A further assay in a line: Inhibition of porcine brain tubulin polymerization measured every 60 secs for 90 mins by fluorescence assay.
Details: not given
More on the design: species or system Sus scrofa. The method, boiled down: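 Porcine brain tubulin in a fluorescence kit. Reaction mix: 80.0 mM PIPES sesquisodium (pH 6.9), 2.0 mM MgCl2, 0.5 mM EGTA, 1 mM GTP, 10.2% glycerol. Compound added and mix pre-warmed 1 min at 37 °C, then tubulin added to start. Fluorescence (ex 340, em 410 nm) read every 60 s for 90 min. IC50 from area under curve, three independent experiments.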
Take `COc1cc(C2=CCCCc3c2ccc2c3CCN2C)cc(OC)c1OC`: the IC50 worked out at 1040 nM.
Still for that read-out and setting: to `COc1cc(C2=CCCCc3c2ccc2c3c(CO)cn2C)cc(OC)c1OC` belongs 410 nM.
On the same count and under the same terms, to `COc1cc(C2=CCCCc3c2ccc2c3ccn2C)cc(OC)c1OC` belongs 580 nM; to `COc1ccc(/C=C\c2cc(OC)c(OC)c(OC)c2)cc1O` [COMBRETASTATIN A4], 1120 nM.

Another assay can be described thus: Antiproliferative activity against human Bel7402 cells measured after 48 hrs by MTT assay. It counts as functional, cell-based. Particulars: Bel-7402, 48 h.
The compound `COc1cc(C2=CCCCc3c2ccc2c3CCN2C)cc(OC)c1OC` had an IC50 of 61 nM.
`CCCn1ccc2c3c(ccc21)C(c1cc(OC)c(OC)c(OC)c1)=CCCC3` came in with an IC50 of 480 nM.
As to `COc1cc(C2=CCCCc3c2ccc2c3c(CO)cn2C)cc(OC)c1OC`, it took 46 nM to reach half-maximal inhibition (IC50).
Same read-out and setting: to `COc1cc(C2=CCCCc3c2ccc2c3ccn2C)cc(OC)c1OC` belongs 78 nM; to `COc1ccc(/C=C\c2cc(OC)c(OC)c(OC)c2)cc1O` [COMBRETASTATIN A4], 13 nM; to `COc1cc(C2=CCCCc3c2ccc2c3CCN2)cc(OC)c1OC`, 797 nM.
Turning to `COC(=O)C(=O)c1cn(C)c2ccc3c(c12)CCCC=C3c1cc(OC)c(OC)c(OC)c1`, the IC50 is over 10000 nM.

The next assay is described as follows: Antiproliferative activity against human MCF7 cells measured after 48 hrs by MTT assay. It counts as functional, cell-based. Particulars: MCF7, 48 h.
In the case of `COc1cc(C2=CCCCc3c2ccc2c3CCN2C)cc(OC)c1OC`, inhibition was half-maximal at 58 nM (IC50).
Still for that read-out and setting: to `CCCn1ccc2c3c(ccc21)C(c1cc(OC)c(OC)c(OC)c1)=CCCC3` belongs 780 nM; to `COc1cc(C2=CCCCc3c2ccc2c3c(CO)cn2C)cc(OC)c1OC`, 63 nM.
Same read-out and setting: then `COc1cc(C2=CCCCc3c2ccc2c3ccn2C)cc(OC)c1OC`, with 69 nM; and `COc1ccc(/C=C\c2cc(OC)c(OC)c(OC)c2)cc1O` [COMBRETASTATIN A4], with 29 nM.
Take `COc1cc(C2=CCCCc3c2ccc2c3CCN2)cc(OC)c1OC`: the IC50 worked out at 812 nM.
`COC(=O)C(=O)c1cn(C)c2ccc3c(c12)CCCC=C3c1cc(OC)c(OC)c(OC)c1` returned an IC50 of over 10000 nM.

The next assay is described as follows: Antiproliferative activity against human PC3 cells measured after 48 hrs by MTT assay. In kind it is functional, cell-based. Particulars: PC-3, 48 h.
On to `COc1cc(C2=CCCCc3c2ccc2c3CCN2C)cc(OC)c1OC`, for which the IC50 was 77 nM.
Compound `CCCn1ccc2c3c(ccc21)C(c1cc(OC)c(OC)c(OC)c1)=CCCC3` displayed an IC50 of 690 nM.
`COc1cc(C2=CCCCc3c2ccc2c3c(CO)cn2C)cc(OC)c1OC` had an IC50 of 49 nM.
As to `COc1cc(C2=CCCCc3c2ccc2c3ccn2C)cc(OC)c1OC`, the IC50 came out at 93 nM.
Regarding `COc1ccc(/C=C\c2cc(OC)c(OC)c(OC)c2)cc1O` [COMBRETASTATIN A4], the IC50 came to 26 nM.
Compound `COc1cc(C2=CCCCc3c2ccc2c3CCN2)cc(OC)c1OC` showed an IC50 of 741 nM.
The same measure, in the same setting: to `COC(=O)C(=O)c1cn(C)c2ccc3c(c12)CCCC=C3c1cc(OC)c(OC)c(OC)c1` belongs over 10000 nM.

A further assay in a line: Antiproliferative activity against human HeLa cells measured after 48 hrs by MTT assay. It counts as functional, cell-based.
Details: not given
In turn, `COc1cc(C2=CCCCc3c2ccc2c3CCN2C)cc(OC)c1OC` came in with an IC50 of 45 nM.
`CCCn1ccc2c3c(ccc21)C(c1cc(OC)c(OC)c(OC)c1)=CCCC3` returned an IC50 of 600 nM.
As for `COc1cc(C2=CCCCc3c2ccc2c3c(CO)cn2C)cc(OC)c1OC`, the IC50 is 33 nM.
`COc1cc(C2=CCCCc3c2ccc2c3ccn2C)cc(OC)c1OC` came in with an IC50 of 56 nM.
On the same count and under the same terms, then `COc1ccc(/C=C\c2cc(OC)c(OC)c(OC)c2)cc1O` [COMBRETASTATIN A4], with 12 nM; and `COc1cc(C2=CCCCc3c2ccc2c3CCN2)cc(OC)c1OC`, with 701 nM; and `COC(=O)C(=O)c1cn(C)c2ccc3c(c12)CCCC=C3c1cc(OC)c(OC)c(OC)c1`, with over 10000 nM.

Another assay can be described thus: Antiproliferative activity against human A2780 cells measured after 48 hrs by MTT assay. In kind it is functional, cell-based. Particulars: A2780, 48 h.
`COc1cc(C2=CCCCc3c2ccc2c3CCN2C)cc(OC)c1OC` yielded an IC50 of 69 nM.
As for `CCCn1ccc2c3c(ccc21)C(c1cc(OC)c(OC)c(OC)c1)=CCCC3`, it took 240 nM to reach half-maximal inhibition (IC50).
On the same count and under the same terms, to `COc1cc(C2=CCCCc3c2ccc2c3c(CO)cn2C)cc(OC)c1OC` belongs 31 nM.
In the case of `COc1cc(C2=CCCCc3c2ccc2c3ccn2C)cc(OC)c1OC`, the IC50 turned out to be 44 nM.
The compound `COc1cc(C2=CCCCc3c2ccc2c3CCN2)cc(OC)c1OC` showed an IC50 of 597 nM.
The compound `COC(=O)C(=O)c1cn(C)c2ccc3c(c12)CCCC=C3c1cc(OC)c(OC)c(OC)c1` returned an IC50 of over 10000 nM.

What is called IC50 is the concentration that gives 50% inhibition.

The values above are taken from ChEMBL document CHEMBL3877276, “Design, synthesis, and biological evaluation of cyclic-indole derivatives as anti-tumor agents via the inhibition of tubulin polymerization” (Eur J Med Chem, 2017).
